In data set [1] the target is Cannabinoid receptor 2 (Homo sapiens, UniProt P34972). Description: Displacement of 3[H]ligand from recombinant human CB2 receptor. The method, boiled down: (§1)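 Radioligand displacement from human recombinant CB1 and CB2 protein by a [³H] ligand. Initial screen at two concentrations in duplicate, with values >100 nM estimated. Percent inhibition read at 100 nM. IC₅₀ taken from four-point concentration curves run in duplicate.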

The test system of data set [2] is MDCK. The data set is described as follows: Efflux ratio of permeability from […] in MDR expressing MDCK cells. The settings on record: dog, mdck. Type of data set: ADME, cell-based, Canis lupus familiaris.
Data set [3] has as its target T1, Cannabinoid receptor 1 (Homo sapiens, UniProt P21554). The data set is described as follows: Displacement of 3[H]ligand from recombinant human CB1 receptor. The method, boiled down:
as §1

Data set [4] concerns MDCK. The data set is described as follows: (§2) Apparent permeability from apical to basolateral side in MDR expressing MDCK cells by LC-MS-MS analysis. The class given is ADME, cell-based, Canis lupus familiaris. To be noted: dog, mdck. The procedure, abridged:
(§3)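 Permeability measured across MDR-MDCK kidney cell monolayers, giving apparent permeability (Papp) in the apical-to-basolateral and basolateral-to-apical directions.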

For data set [5], the system named is MDCK. Description: (§4) Apparent permeability from basolateral to apical side in MDR expressing MDCK cells by LC-MS-MS analysis. Type of data set: ADME, cell-based, Canis lupus familiaris. To be noted: dog, mdck. The procedure, abridged: as §3
For data set [6], the system named is Mus musculus. The data set is described as follows: In vivo receptor occupancy at CB1 receptor in mouse hippocampus assessed as inhibition of [3H]SR141716A binding at 3 mg/kg, po for 3 days measured after 1 hr post last dose. Type of data set: functional. The procedure, abridged:
(§5)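 Chow-fed mice dosed orally once daily at 3 or 30 mg/kg for 3 consecutive days, killed 1 h after the last dose. [3H]SR141716A was given by lateral tail-vein injection 30 min before euthanasia. Hippocampus, cerebellum and brain stem (reference region) were scintillation-counted as DPM/mg. Binding potential = (receptor − reference)/reference. Occupancy (%) = 100 × (vehicle BP − drug BP)/vehicle BP. 5 animals per dose.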

Data set [7] concerns Mus musculus. The data set is described as follows: Antidyslipidemic activity in DIO mouse model assessed as reduction in terminal ALT level at 3 to 30 mg/kg, po for 21 days. The arrangement: scale not given: the % may be the effect or the level left. To be noted: dose mg/kg 3-30. The class given is functional. The method, boiled down: (§6)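 Diet-induced obese mice dosed orally at 3, 10 and 30 mg/kg for 21 days alongside vehicle controls. Plasma triglycerides, ALT and terminal liver weight were measured at the end of dosing. p-values were given for each dose.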

Data set [8] concerns Mus musculus. The data set is described as follows: Antidyslipidemic activity in DIO mouse model assessed as reduction in terminal fasting triglyceride level at 30 mg/kg, po for 21 days. Type of data set: functional. Also noted: scale not given: the % may be the effect or the level left. The method, boiled down:
as §6

In data set [9] the test system is Mus musculus. Description: Antidyslipidemic activity in DIO mouse model assessed as reduction in terminal fasting triglyceride level at 3 mg/kg, po for 21 days. The class given is functional. The arrangement: scale not given: the % may be the effect or the level left. The method, boiled down:
as §6

Data set [10] deals with Mus musculus. The data set is described as follows: In vivo receptor occupancy at CB1 receptor in mouse hippocampus assessed as inhibition of [3H]SR141716A binding at 30 mg/kg, po for 3 days measured after 1 hr post last dose. Type of data set: functional. The method, boiled down:
as §5

The test system of data set [11] is Mus musculus. Description: In vivo receptor occupancy at CB1 receptor in mouse cerebellum assessed as inhibition of [3H]SR141716A binding at 3 mg/kg, po for 3 days measured after 1 hr post last dose. The class given is functional. The method, boiled down: as §5
Data set [12] addresses Cannabinoid receptor 1 (Mus musculus) (UniProt P47746). To be noted: Cerebellum, 30 mg/kg.
In data set [13] the test system is Mus musculus. Description: Antidyslipidemic activity in DIO mouse model assessed as reduction in terminal liver weight at 3 to 30 mg/kg, po for 21 days. The class given is functional. Also noted: scale not given: the % may be the effect or the level left. The settings on record: dose mg/kg 3-30. The method, boiled down: as §6
Data set [14] has as its system Mus musculus. The data set is described as follows: Antidyslipidemic activity in DIO mouse model assessed as reduction in terminal fasting triglyceride level at 3 to 30 mg/kg, po for 21 days. The class given is functional. Also noted: scale not given: the % may be the effect or the level left. The settings on record: dose mg/kg 3-30. The procedure, abridged:
as §6

Data set [15] in a line: as §2. The class given is ADME, cell-based, Canis lupus familiaris. To be noted: dog, MDCK-MDR1. The procedure, abridged: as §3
Data set [16] can be described thus: as §4. Type of data set: ADME, cell-based, Canis lupus familiaris. To be noted: dog, MDCK-MDR1. The method, boiled down:
as §3

Data set [17] concerns the target T1, Cannabinoid receptor 1. The data set is described as follows: Inverse agonist activity against CB1 receptor expressed in human CHO cells assessed as effect on forskolin-stimulated cAMP level. The class given is functional, cell-based. On the technique in general: Cyclic AMP is a second messenger, typically raised through Gs and lowered through Gi signalling.

Data set [18] has as its system Brain. Description: Drug uptake in chow fed mouse brain assessed per gram of tissue at 100 mg/kg, po for 3 days measured 1 hr post last dose. The settings on record: in vivo. The arrangement: dose 100 mg/kg, route oral. The class given is ADME, organism-based. The procedure, abridged:
(§7)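 Chow-fed mice were dosed orally at 100 or 20 mg/kg for 3 consecutive days. Plasma and brain were taken 1 h after the last dose. Proteins were precipitated with 3× volume ice-cold acetonitrile containing internal standard, then centrifuged 15 min at 4 °C. Analysis by LC/MS/MS against calibrators in plasma or brain homogenate (1000 to 1.6 nM). Brain is given as ng/gm and also as % of plasma.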

Data set [19] can be described thus: Plasma concentration in chow fed mouse at 100 mg/kg, po for 3 days measured after 1 hr post last dose. The class given is ADME, organism-based. Also noted: dose 100 mg/kg, route oral. The method, boiled down: as §7
Data set [20] is described as follows: Drug uptake in chow fed mouse brain at 20 mg/kg, po for 3 days measured after 1 hr post last dose. To be noted: read-out: Drug uptake. Type of data set: ADME, organism-based. The arrangement: dose 20 mg/kg, route oral. The procedure, abridged:
as §7

Data set [21] concerns Mus musculus. The data set is described as follows: Antidiabetic activity in high fat diet-fed diabetes mouse model assessed as […] in insulin sensitivity at 20 mg/kg for 7 days by glucose tolerance test. The class given is functional, organism-based. The arrangement: dose 20 mg/kg.
The nature of data set [22]: Plasma concentration in chow fed mouse at 20 mg/kg, po for 3 days measured after 1 hr post last dose. The class given is ADME, organism-based. Also noted: dose 20 mg/kg, route oral. The procedure, abridged: as §7
For data set [23], the system named is Mus musculus. Description: Antidiabetic activity in high fat diet-fed diabetes mouse model assessed as reduction in glucose level at 20 mg/kg for 7 days by glucose tolerance test. Type of data set: functional, organism-based. Also noted: dose 20 mg/kg. The procedure, abridged: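 Mice kept on high-fat diet for 14 weeks were given 20 mg/kg PO for seven days. They were then challenged with glucose at 2 g/kg body weight, and glucose elimination was followed.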

Each structure is given as a SMILES string. Activity calls are given as the source filed them. The calls are words filed in the database; no cut-off is given here.

T1 sequence (P21554 whole entry): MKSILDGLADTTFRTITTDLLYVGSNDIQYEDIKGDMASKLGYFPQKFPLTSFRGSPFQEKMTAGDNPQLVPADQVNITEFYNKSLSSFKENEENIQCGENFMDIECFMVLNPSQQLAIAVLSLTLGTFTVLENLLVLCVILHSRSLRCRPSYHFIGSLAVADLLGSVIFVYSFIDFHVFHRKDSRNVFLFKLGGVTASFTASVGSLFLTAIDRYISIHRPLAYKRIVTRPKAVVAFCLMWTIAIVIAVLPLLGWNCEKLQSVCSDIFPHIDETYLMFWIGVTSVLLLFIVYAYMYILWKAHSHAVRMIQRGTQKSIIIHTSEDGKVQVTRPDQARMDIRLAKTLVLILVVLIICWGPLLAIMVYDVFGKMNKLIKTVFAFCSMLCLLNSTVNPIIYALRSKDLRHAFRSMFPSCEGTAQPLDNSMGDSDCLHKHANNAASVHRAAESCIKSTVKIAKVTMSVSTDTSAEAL
Sequence of Cannabinoid receptor 2 (P34972 whole entry): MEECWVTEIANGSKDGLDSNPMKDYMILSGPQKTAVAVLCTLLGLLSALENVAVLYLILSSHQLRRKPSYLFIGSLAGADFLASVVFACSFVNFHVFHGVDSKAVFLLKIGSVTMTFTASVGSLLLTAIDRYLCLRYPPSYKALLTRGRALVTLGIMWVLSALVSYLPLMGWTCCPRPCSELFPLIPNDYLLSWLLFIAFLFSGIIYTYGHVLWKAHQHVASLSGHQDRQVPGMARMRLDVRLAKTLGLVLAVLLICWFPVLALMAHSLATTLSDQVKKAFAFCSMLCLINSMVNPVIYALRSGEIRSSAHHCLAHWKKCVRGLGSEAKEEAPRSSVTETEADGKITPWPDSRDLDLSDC
Sequence of Cannabinoid receptor 1 (Mus musculus) (P47746 whole entry): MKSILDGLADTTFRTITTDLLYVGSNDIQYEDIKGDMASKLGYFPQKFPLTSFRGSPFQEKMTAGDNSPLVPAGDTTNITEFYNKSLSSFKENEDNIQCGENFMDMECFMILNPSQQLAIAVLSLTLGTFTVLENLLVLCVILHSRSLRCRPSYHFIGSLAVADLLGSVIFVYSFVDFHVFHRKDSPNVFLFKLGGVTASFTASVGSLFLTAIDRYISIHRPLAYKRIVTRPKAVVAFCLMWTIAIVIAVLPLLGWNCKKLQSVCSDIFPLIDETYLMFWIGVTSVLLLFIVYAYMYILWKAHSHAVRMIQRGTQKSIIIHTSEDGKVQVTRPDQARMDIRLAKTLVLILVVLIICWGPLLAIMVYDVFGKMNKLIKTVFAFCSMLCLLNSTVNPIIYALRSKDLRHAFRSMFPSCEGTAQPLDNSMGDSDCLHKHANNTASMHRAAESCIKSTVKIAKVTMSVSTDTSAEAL

As to `NC(=O)CNC(=O)CN/C(=N\S(=O)(=O)c1ccc(Cl)cc1)N1CC(c2ccccc2)C(c2ccc(Cl)cc2)=N1` (stereo not drawn), the results for the IC50 in data set [1] and in data set [3] were more than 5000 nM and 25 nM, respectively. Moreover, in data set [2], the Ratio came out at 112. Further, the Papp in data set [4] was 0.2 ucm/s; in data set [5], 22.3 ×10⁻⁶ cm/s.

Turning to `CN/C(=N\S(=O)(=O)c1ccc(Cl)cc1)N1CC(c2ccccc2)C(c2ccc(Cl)cc2)=N1` (racemic) [RAC-IBIPINABANT], the Occ in data set [6] is 15%; in data set [10], 100%; in [11], 15%; in [12], 102%. The Activity came out at 56% in data set [7], 19% in data set [8], 22% in data set [9] and 25% in data set [13].

On to `NC(=O)CN/C(=N\S(=O)(=O)c1ccc(Cl)cc1)N1CC(c2ccccc2)C(c2ccc(Cl)cc2)=N1` (racemic) [listing 1 of 2 here], for which the Activity in data set [7] turned out to be 49%; in data set [14], 26%; in data set [13] it was 17%. For the same compound, the IC50 – broadly, the concentration that gives 50% inhibition – in data set [1] came to 5000 nM; in data set [3], 18 nM; in data set [17], 18 nM. Besides, the Papp A→B (in general, the apparent permeability from the apical to the basolateral side of a cell layer) in data set [15] turned out to be 1.8 ×10⁻⁶ cm/s. Further, in data set [16], the Papp B→A – broadly, how fast a substance crosses the layer from the basolateral side – came out at 60.5 ×10⁻⁶ cm/s.

`CNC(=NS(=O)(=O)c1ccc(Cl)cc1)N1CC(c2ccccc2)C(c2ccc(Cl)cc2)=N1` (racemic) [RAC-IBIPINABANT]: in [18], the Drug uptake stood at 2080 ng/g. The compound also displayed a concentration at 1 h in [19] of 5130 ng/mL. In addition, the apical-to-basolateral permeability (Papp A→B) in data set [15] came to 9.45 ×10⁻⁶ cm/s. Also, the Papp B→A in [16] was found to be 10 ×10⁻⁶ cm/s.

With `CC(C)[C@H](N/C(=N\S(=O)(=O)c1ccc(Cl)cc1)N1CC(c2ccccc2)C(c2ccc(Cl)cc2)=N1)C(N)=O` (stereo partly drawn), the IC50 is more than 1000 nM in [1] and 2 nM in data set [3]. Also, the Drug uptake result in data set [18] (BLD = below limit of detection) was “BLD”. In data set [19], this compound showed a concentration at 1 h of 3850 ng/mL. Also, the Papp A→B in data set [15] is 1.08 ×10⁻⁶ cm/s. In data set [16], the Papp B→A was found to be 16.6 ×10⁻⁶ cm/s.

`NC(=O)CN=C(NS(=O)(=O)c1ccc(Cl)cc1)N1CC(c2ccccc2)C(c2ccc(Cl)cc2)=N1` (single isomer, unassigned; enantiomer 1): the Occ is listed as 10% in data set [6], 3% in [10] and 0% in data set [11]. For the same compound, the values for the IC50 in data set [1] and in data set [3] were more than 5000 nM and 32 nM, respectively. In data set [18], this compound registered a Drug uptake of 685 ng/g. The compound also returned a concentration at 1 h in [19] of 16700 ng/mL.

For the compound `Cc1c(C(=O)NN2CCCCC2)nn(-c2ccc(Cl)cc2Cl)c1-c1ccc(Cl)cc1` [RIMONABANT], the Occ in data set [6] is 10%; in data set [10], 100%; in data set [11], 12%; in data set [12], 87%. The results for the concentration at 1 h in data set [20] and in data set [22] were 1080 ng/g and 1200 ng/mL, respectively. For the same compound, the outcome in data set [21] and in data set [23] was Active.

As to `NC(=O)CN/C(=N\S(=O)(=O)c1ccc(Cl)cc1)N1CC(c2ccccc2)C(c2ccc(Cl)cc2)=N1` (racemic) [listing 2 of 2 here], the outcome in data set [21] and in data set [23] was Active.

Source of the values: ChEMBL document CHEMBL2150881, “JD-5006 and JD-5037: peripherally restricted (PR) cannabinoid-1 receptor blockers related to SLV-319 (Ibipinabant) as metabolic disorder therapeutics devoid of CNS liabilities” (Bioorg Med Chem Lett, 2012).
